According to ChEMBL document CHEMBL3228024, “Prodrug analogues of the antitumor alkaloid camptothecin” (1979):

Columns and labels:
Type in all cases: functional
L1210 [1] = assay: Antitumor activity against mouse L1210 cells allografted in mouse assessed as increase in mouse survival time at 6.5 mg/kg, iv for 4 to 9 days relative to control
Summary of the method: (§1)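 Run under NCI protocols 3LE21 (L1210) and 3PS31 (P388) in mice, six mice per test group. Drug was injected daily for 9 days, with 20–30 uninjected control animals. Mean or median survival time of the treated group was divided by that of controls and multiplied by 100, then reported as percentage increase in life span.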

L1210 [2] = assay: Cytotoxicity against mouse L1210 cells relative to camptothecin
P388 [3] = assay: Cytotoxicity against mouse P388 cells relative to camptothecin
P388 [4] = assay: Antitumor activity against mouse P388 cells allografted in mouse assessed as increase in mouse survival time at 6.5 mg/kg, iv for 4 to 9 days relative to control
Summary of the method: (§2)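 Mice bearing P388 leukemia (NCI protocol 3PS31), six mice per test, drug injected daily for 9 days (in some tests for only 6 days). Controls were 20–30 animals receiving no injection. Activity was expressed as mean/median survival time of the test group divided by that of the control group ×100.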

[5] = Cytotoxicity against human 9KB cells relative to camptothecin
P388 [6] = assay: Antitumor activity against mouse P388 cells allografted in mouse assessed as increase in mouse survival time at 2.5 mg/kg, iv for 6 days relative to control
Summary of the method: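 NCI P388 protocol 3PS31 in mice, six mice per test group. Drug was injected daily for only 6 days, with 20–30 uninjected controls. The value is the mean or median survival time of treated mice over that of controls ×100, reported as percentage increase in life span.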

[7] = Cytotoxicity against human 9KB cells
P388 [8] = assay: Cytotoxicity against mouse P388 cells
L1210 [9] = assay: Cytotoxicity against mouse L1210 cells
P388 [10] = assay: Antitumor activity against mouse P388 cells allografted in mouse assessed as increase in mouse survival time at 62.5 mg/kg, iv for 4 to 9 days relative to control; summary of the method: as §2
L1210 [11] = assay: Antitumor activity against mouse L1210 cells allografted in mouse assessed as increase in mouse survival time at 1.1 mg/kg, iv for 4 to 9 days relative to control; summary of the method: as §1
P388 [12] = assay: Antitumor activity against mouse P388 cells allografted in mouse assessed as increase in mouse survival time at 1.1 mg/kg, iv for 4 to 9 days relative to control; summary of the method: as §1
P388 [13] = assay: Antitumor activity against mouse P388 cells allografted in mouse assessed as increase in mouse survival time at 10 mg/kg, iv for 4 to 9 days relative to control; summary of the method: as §1
P388 [14] = assay: Antitumor activity against mouse P388 cells allografted in mouse assessed as increase in mouse survival time at 0.4 mg/kg, iv for 4 to 9 days relative to control; summary of the method: as §1
L1210 [15] = assay: Antitumor activity against mouse L1210 cells allografted in mouse assessed as increase in mouse survival time at 3.3 mg/kg, iv for 4 to 9 days relative to control; summary of the method: as §1
P388 [16] = assay: Antitumor activity against mouse P388 cells allografted in mouse assessed as increase in mouse survival time at 3.3 mg/kg, iv for 4 to 9 days relative to control; summary of the method: as §1
L1210 [17] = assay: Antitumor activity against mouse L1210 cells allografted in mouse assessed as increase in mouse survival time at 0.4 mg/kg, iv for 4 to 9 days relative to control; summary of the method: as §1
L1210 [18] = assay: Antitumor activity against mouse L1210 cells allografted in mouse assessed as increase in mouse survival time at 10 mg/kg, iv for 4 to 9 days relative to control; summary of the method: as §1
P388 [19] = assay: Antitumor activity against mouse P388 cells allografted in mouse assessed as increase in mouse survival time at 23 mg/kg, iv for 4 to 9 days relative to control; summary of the method: as §1
P388 [20] = assay: Antitumor activity against mouse P388 cells allografted in mouse assessed as increase in mouse survival time at 45 mg/kg, iv for 4 to 9 days relative to control; summary of the method: as §1
P388 [21] = assay: Antitumor activity against mouse P388 cells allografted in mouse assessed as increase in mouse survival time at 6.4 mg/kg, iv for 4 to 9 days relative to control; summary of the method: as §1

C=CC(=O)OCc1c([C@@](O)(CC)C(=O)NC(C)C)cc2n(c1=O)Cc1cc3ccccc3nc1-2
T/C (L1210 [1]): 125% | Activity (L1210 [2]): 2.7% | Activity (P388 [3]): 0.45% | T/C (P388 [4]): 155% | Activity [5]: 25% | T/C (P388 [6]): 165% | ED50 [7]: 6.9 ×10⁻⁵ umol/ml | ED50 (P388 [8]): 3.9 ×10⁻⁴ umol/ml | ED50 (L1210 [9]): 7.6 ×10⁻⁴ umol/ml

CC[C@@](O)(C(=O)NC(C)C)c1cc2n(c(=O)c1CN1CCCC1)Cc1cc3ccccc3nc1-2.Cl
T/C (P388 [10]): 125%

CC[C@@]1(O)C(=O)OCc2c1cc1n(c2=O)Cc2cc3ccccc3nc2-1 [CAMPTOTHECIN]
T/C (L1210 [11]): 131% | T/C (P388 [12]): 147% | T/C (P388 [13]): 81% | T/C (P388 [14]): 137% | ED50 [7]: <2.8 ×10⁻⁶ umol/ml | ED50 (P388 [8]): 8.6 ×10⁻⁶ umol/ml | T/C (L1210 [15]): 168% | T/C (P388 [16]): 204% | T/C (L1210 [17]): 114% | T/C (L1210 [18]): 85% | ED50 (L1210 [9]): 2.8 ×10⁻⁶ umol/ml

CC[C@@](O)(C(=O)NC(C)C)c1cc2n(c(=O)c1Cn1ccnc1)Cc1cc3ccccc3nc1-2
T/C (P388 [19]): 89% | T/C (P388 [20]): 92% | T/C (P388 [21]): 105%
